From PubChem
Only some compounds are listed: those with a hit (about 2.4% of all), similar ones and a draw of the others.
STAT3 act-1: STAT3 signaling activation; U3A cells, IL-6 STAT3-luciferase reporter, luminescence; 100% = signal with IL-6 EC80 alone; 0.91% of 190,000 active; activation (% of control), % at 5.6 µM;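 active = activation above the screen-wide mean of compound activation plus 3 SD, cut at about 130% in these data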;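 also: 0% = background luminescence of wells with medium and substrate only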
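Material: human U3A cells carrying STAT3-luciferase construct. Measured by: reporter luminescence signal. Timing: compound 1 h, then IL-6 6 h at 37 °C.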
STAT3 inh: reduces IL-6 driven STAT3 reporter signal; U3A cells, IL-6 STAT3-luciferase reporter, luminescence; host cell line lacks STAT1; inhibition, % at 5.5 µM; 0.89% of 190,000 active; AID 862;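 active = inhibition above the mean inhibition across all screened compounds plus 3 SD, cut at about 44% in these data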;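 also: 0% = DMSO only wells and 100% = 100 µM nifuroxazide control wells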
MT stabilizer: microtubule stabilizers in HeLa cells; HeLa tubulin immunostaining HCS, 24 h; share of cells brighter than vehicle mean+2SD; % tubulin-high responders, % at 10 µM; 0.83% of 200,000 active; AID 2205;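 active = plate Z-score above 3 for both tubulin-high and condensed-nucleus cell shares, with cell loss under 80%, at 10 µM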;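 also: anti alpha tubulin signal scored within the nucleus-defined area of each cell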
bCat nuc transl: alters nuclear translocation of beta-catenin in HeLa cells | AID 1665 | immunofluorescence imaging | 0.3% of 190,000 active | nuclear translocation activity, % at 5 µM;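 active = nuclear translocation activity above 50% at 5 µM, with a well cell count of 50 or more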;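 also: per-cell ratio of nuclear to cytoplasmic median beta-catenin stain intensity; plate controls were DMSO negative control for no effect and GSK-3 inhibitor IX positive control for full effect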
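Assay system: human HeLa cells, native beta-catenin; doses: 5 µM primary, 0.02–20 µM confirmation; incubation: compound treatment 24 h, 37°C, 5% CO2; technique: fluorescence imaging of beta-catenin antibody stain plus DAPI; measure: % activation, nuclear-to-cytoplasmic median beta-catenin signal ratio per cell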
STAT1 inh-1: reduces IFN-gamma driven STAT1 reporter signal. NIH 3T3 STAT1-luciferase reporter, luminescence. inhibition, % at 5.5 µM. 0.35% of 200,000 active. AID 920;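 active = inhibition above a set limit, the mean inhibition across all tested compounds plus 3 SD, cut at about 34% in these data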;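 also: 0% = IFN-gamma with DMSO and 100% = IFN-gamma with 300 µM nifuroxazide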
STAT3 act-2: confirmation of STAT3 signaling activators; potentiation (% of control), % at 5.7 µM; AID 1267; shares compounds with STAT3 act-1; U3A STAT3-luciferase reporter, IL-6 potentiation, luminescence; U3A cells lack STAT1; 100 means same as IL-6 alone; 64% of 1,200 active;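 active = percent activation of the STAT3 luciferase reporter above a set limit taken from the earlier primary screen, cut at about 130% in these data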;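 also: 0% = background signal of medium plus substrate and 100% = median of IL-6 with DMSO wells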
NFkB act 2: NF-kappaB activation in STAT3 activator counter-screen; shares compounds with STAT3 act-1; human cells, NF-kappaB reporter activation; activation (% of control), % at 5.7 µM; 11% of 1,200 active; in the data active = activation above about 120%;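 also: reporter induced by TNF-alpha stimulation; 100% = median of stimulated DMSO wells and 0% = no signal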
STAT1 act: counter-screen for STAT3 activators: STAT1 activation. NIH 3T3 STAT1-luciferase reporter, IFN-gamma, luminescence. 13% of 1,200 active. shares compounds with STAT3 act-1. activation (% of control), % at 5.7 µM. AID 1318;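 active = activation above the solvent-only control well mean plus 3 SD, set per screening run, cut at about 120% in these data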;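 also: 100% = IFN-gamma with DMSO median signal so 100% means no change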
STAT1 inh-2: STAT1 inhibition, confirmation assay. shares compounds with STAT1 inh-1. NIH 3T3 STAT1-luciferase reporter, IFN-gamma, luminescence. inhibition, % at 5.5 µM. 55% of 200 active;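 active = triplicate mean inhibition exceeding the hit cutoff computed for the primary STAT1 screen, cut at about 35% in these data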;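 also: 0% = DMSO with IFN-gamma and 100% = 300 µM nifuroxazide with IFN-gamma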
NFkB inh: NF-kappaB inhibition in STAT1 inhibitor counter-screen. HEK293T NF-kB luciferase reporter, TNF-alpha induced, luminescence. 30% of 200 active. inhibition, % at 5.7 µM. shares compounds with STAT1 inh-1;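 active = inhibition above the mean of solvent-only control wells plus 3 SD of those wells, cut at about 15% in these data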;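 also: 0% = DMSO with TNF-alpha and 100% = MG-132 control with TNF-alpha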
STAT3 inh STAT1c: STAT3 inhibition in STAT1 inhibitor counter-screen | shares compounds with STAT1 inh-1 | U3A cells, IL-6 STAT3 luciferase reporter, luminescence; cells lacking STAT1 | inhibition, % at 5.7 µM | 20% of 200 active;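 active = inhibition above the mean of solvent-only control wells plus 3 SD, set per campaign, cut at about 25% in these data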;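 also: 0% = IL-6 plus DMSO and 100% = IL-6 plus nifuroxazide control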
* = called active by the depositor; . = no result given.

SMILES	STAT3 act-1	STAT3 inh	MT stabilizer	bCat nuc transl	STAT1 inh-1	others
Cn1nc(-c2ccccc2)c2cc(C(=O)O)sc21	100.0	8.3	2.7	-3.5	-1.7
Cc1ccc(/C=C2\SC(=S)N(CCCC(=O)Nc3ccccn3)C2=O)cc1	64.5	43.3	2.3	-1.1	38.4*	STAT1 inh-2=40.1*;NFkB inh=44.5*;STAT3 inh STAT1c=46.0*
Cn1c(=O)c(-c2cc(Br)ccc2N)nc2ccccc21	164.3*	-63.9	2.5	.	14.0	STAT3 act-2=155.0*;NFkB act 2=115.3;STAT1 act=93.4
CCOc1ccc2[nH]c3c(N4CCN(C(=O)c5ccco5)CC4)ncnc3c2c1	.	.	.	-5.9	.
O=C(Nc1cccc(-c2nc3ccccc3s2)c1)c1ccc2c(c1)OCO2	101.5	5.9	1.8	-0.3	6.2
O=C(COc1ccccc1CNCc1ccccc1)Nc1ccccc1	142.7*	-51.0	2.2	-18.8	-6.4	STAT3 act-2=122.5;NFkB act 2=110.6;STAT1 act=105.3
N#Cc1cc(-c2ccccc2)nc(N2CCNCC2)n1	.	.	.	2.8	.
CCOc1ccc2c(c1)C(C)=CC(C)(C)N2S(=O)(=O)c1ccc(C)cc1	125.4	-26.7	6.1	43.7	3.6
CCOC(=O)C(=O)Nc1cc(C)on1	93.3	9.6	2.1	-5.8	7.5
O=S(=O)(Nc1nc2ccccc2s1)c1ccc(Br)s1	142.3*	-46.9	4.3	.	0.8	STAT3 act-2=133.6*;NFkB act 2=107.1;STAT1 act=96.9
Oc1ccc(N2CCN(c3ncnc4sc(-c5ccccc5)cc34)CC2)cc1	159.1*	-71.5	4.0	3.4	-7.0	STAT3 act-2=121.6;NFkB act 2=91.7;STAT1 act=97.1
CCOc1ccc(NC(=O)CC2SC(=O)N(c3ccccc3)C2=O)cc1 (stereo unspecified)	113.2	-11.7	2.7	-1.5	-4.3
O=C(Nc1ccccc1N1CCN(C(=O)c2ccc(Cl)cc2)CC1)c1cc2ccccc2o1	146.6*	-47.9	2.0	.	2.4	STAT3 act-2=123.3;NFkB act 2=98.2;STAT1 act=105.2
Clc1cccc(Cl)c1Cn1ccc(C2CC2)n1	99.0	3.0	6.5	2.6	-26.1
O=C(Cn1cncc1-c1ccc([N+](=O)[O-])cc1)Nc1ccccc1F	93.2	5.7	2.3	0.4	8.7
COc1cccc(C(=O)NCCCn2ccnc2)c1	92.4	13.1	3.6	-1.7	5.6
Cc1ccc(C(=O)N2CCCC(C(=O)c3ccc(Oc4ccccc4)cc3)C2)cn1 (stereo unspecified)	89.0	16.8	2.5	4.7	11.9
Cc1nn(Cc2ccccc2)c(Cl)c1C(=O)NCc1ccco1	110.7	-10.4	2.3	0.1	10.3
COc1ccc(S(=O)(=O)Nc2nc3ccccc3s2)cc1OC	154.4*	-55.8	1.2	-0.5	-2.1	STAT3 act-2=141.9*;NFkB act 2=99.9;STAT1 act=94.2
O=C(O)/C=C/c1ccc(S(=O)(=O)Nc2ccc(OCc3ccccc3)cc2)cc1	.	.	.	-0.2	.
COc1ccccc1NC(=O)CC1S/C(=N/N=C2\CCCc3ccccc32)NC1=O (stereo unspecified)	84.2	22.8	1.8	-1.1	-6.2
O=C(Nc1ccc2c(c1)oc1ccccc12)C1CC1	143.3*	-45.1	3.0	0.5	-19.3	STAT3 act-2=142.4*;NFkB act 2=130.7*;STAT1 act=133.8*
CCCCCC(=O)Nc1nc(C)c(-c2csc(Nc3ccc(Cl)cc3)n2)s1	148.3*	-60.0	2.9	1.8	14.5	STAT3 act-2=130.2;NFkB act 2=104.1;STAT1 act=97.9
CCN(CC)S(=O)(=O)c1cccc(-c2nnc(SCCCC(=O)c3ccccc3)o2)c1	99.0	5.2	2.2	2.3	10.0
CCn1cc(C(=O)N2CCc3ccccc32)c(=O)c2cc(S(=O)(=O)N(C)C3CCCCC3)ccc21	107.2	-4.3	3.7	-6.2	2.4
SMILES	STAT3 act-1	STAT3 inh	MT stabilizer	bCat nuc transl	STAT1 inh-1	others
O=C(Nc1nc(-c2cccs2)cs1)c1ccc(S(=O)(=O)N2CCCC2)cc1	83.9	22.3	5.3	1.7	11.0
CCC(=O)Nc1ccc(-c2nc3ccccc3c(=O)o2)cc1	75.9	32.1	1.5	-4.3	39.3*	STAT1 inh-2=19.1;NFkB inh=13.6;STAT3 inh STAT1c=-2.8
CC1(C)Cc2c(ccc3ccccc23)C2=C(C(=O)N3CCCC3)C(=O)C(=O)N21	96.4	5.6	1.4	2.1	41.1*	STAT1 inh-2=40.5*;NFkB inh=4.8;STAT3 inh STAT1c=0.5
O=C(c1ccccc1)c1cc([N+](=O)[O-])ccc1N1CCCC1	111.1	-12.5	2.9	7.8	-6.5
COc1cc(C(=O)NC(=S)Nc2cccc(-c3cc4ccccc4oc3=O)c2)cc(OC)c1OC	83.3	29.3	1.5	4.2	12.6
COc1cccc(CNc2ncnc3cc(Cl)ccc23)c1	90.0	13.3	1.4	-0.2	40.6*	STAT1 inh-2=31.8;NFkB inh=6.5;STAT3 inh STAT1c=3.1
Cc1nc(N)nc(N)c1/C=C/C(C)(C)c1ccc(Cl)cc1	69.2	39.2	6.4	-5.4	37.7*	STAT1 inh-2=38.2*;NFkB inh=28.0*;STAT3 inh STAT1c=39.8*
CCOc1ccc(C=Nc2cccc3ncccc23)cc1	148.9*	-59.3	5.6	-0.6	6.1	STAT3 act-2=147.8*;NFkB act 2=102.4;STAT1 act=119.4
Brc1cccc(-c2nc(-c3ccncc3)no2)c1	94.0	13.2	4.1	-2.8	-18.4
O=C(c1ccco1)N1CCN(c2ncnc3c2[nH]c2ccccc23)CC1	130.9	-31.5	5.4	-4.3	43.5*	STAT1 inh-2=46.9*;NFkB inh=13.7;STAT3 inh STAT1c=4.5
Cc1ccc(S(=O)(=O)CC2CSc3nc(N)cc(=O)n32)cc1 (stereo unspecified)	102.5	2.8	3.5	-4.9	2.7
O=C(c1ccco1)N1CCN(c2ncnc3c2[nH]c2ccc(Br)cc23)CC1	86.4	18.1	9.6	.	37.0*	STAT1 inh-2=37.2*;NFkB inh=4.4;STAT3 inh STAT1c=-0.4
OCCC1CN(Cc2cc(F)ccc2-n2cccn2)CCN1C1CCCC1 (stereo unspecified)	.	.	.	0.7	.
C/C(=C\C(=S)Nc1ccccc1)Nc1cccc2ccccc12	155.3*	-58.3	5.1	1.2	-14.2	STAT3 act-2=142.2*;NFkB act 2=108.7;STAT1 act=118.7
O=C(C1CCC(CNS(=O)(=O)c2cccc3nsnc23)CC1)N1CCN(c2ccccn2)CC1 (stereo unspecified)	95.7	6.7	3.3	-0.1	35.2*	STAT1 inh-2=25.2;NFkB inh=-3.3;STAT3 inh STAT1c=7.3
C/C(=N\NC(=O)CC1N=C(Cc2ccccc2)NNC1=O)c1ccc(Br)cc1 (stereo unspecified)	.	.	.	-0.2	.
